Each block holds one molecule with its values, some of them ahead of it. *1 amine or outer side, *2 acyl side, *3 side chain or, on linkers, in order; H or OH if unused. Where a SMILES comes first, the peptide text is derived from it. Bridges are numbered along the chain shown (N, C = ends). [ ]: non-standard residue; d: D form. The star is where a group is joined. Staurosporine = CO[C@@H]1[C@H](N(C)*)C[C@H]2O[C@]1(C)n1c3ccccc3c3c4c(c5c6ccccc6n2c5c31)C(=O)NC4; Suc = O=C(CCC(=O)[*:2])[*:1]; Dap = NC[C@H](N)C(=O)O; βAla = NCCC(=O)O
Assays:
[1] = target: Casein kinase I isoform gamma-2 (Homo sapiens) (UniProt P78368); test: Binding affinity to human CSNK1G2 at 500 nM by cell-based competition binding assay relative to control in presence of DTT
Sequence of Casein kinase I isoform gamma-2 (Homo sapiens) (P78368 whole entry, looked up, canonical isoform): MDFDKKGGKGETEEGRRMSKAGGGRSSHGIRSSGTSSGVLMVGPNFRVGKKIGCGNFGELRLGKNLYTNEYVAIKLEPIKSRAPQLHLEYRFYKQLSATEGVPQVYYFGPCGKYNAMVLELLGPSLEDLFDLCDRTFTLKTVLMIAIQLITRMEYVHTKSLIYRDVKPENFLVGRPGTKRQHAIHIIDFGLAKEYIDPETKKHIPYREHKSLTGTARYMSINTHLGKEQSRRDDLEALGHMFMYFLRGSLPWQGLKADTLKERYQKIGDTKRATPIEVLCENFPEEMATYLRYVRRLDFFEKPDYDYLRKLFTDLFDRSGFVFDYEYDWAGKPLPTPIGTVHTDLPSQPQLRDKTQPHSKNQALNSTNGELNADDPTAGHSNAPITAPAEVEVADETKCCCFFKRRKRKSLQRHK
In short: (§1)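 Commercial (Ambit) competitive kinase-binding panel of 90 kinases measured the binding profile. Run under reducing conditions of 7.5 mM DTT. Binding is expressed relative to control.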

[2] = target: Dual specificity tyrosine-phosphorylation-regulated kinase 1B (Homo sapiens) (UniProt Q9Y463); test: Binding affinity to human DYRK1B at 500 nM by cell-based competition binding assay relative to control in presence of DTT; in short: as §1
[3] = target: Receptor tyrosine-protein kinase erbB-4 (Homo sapiens) (UniProt Q15303); test: Binding affinity to human ERBB4 at 500 nM by cell-based competition binding assay relative to control in presence of DTT; in short: as §1
Sequence of Receptor tyrosine-protein kinase erbB-4 (Homo sapiens) (Q15303 whole entry): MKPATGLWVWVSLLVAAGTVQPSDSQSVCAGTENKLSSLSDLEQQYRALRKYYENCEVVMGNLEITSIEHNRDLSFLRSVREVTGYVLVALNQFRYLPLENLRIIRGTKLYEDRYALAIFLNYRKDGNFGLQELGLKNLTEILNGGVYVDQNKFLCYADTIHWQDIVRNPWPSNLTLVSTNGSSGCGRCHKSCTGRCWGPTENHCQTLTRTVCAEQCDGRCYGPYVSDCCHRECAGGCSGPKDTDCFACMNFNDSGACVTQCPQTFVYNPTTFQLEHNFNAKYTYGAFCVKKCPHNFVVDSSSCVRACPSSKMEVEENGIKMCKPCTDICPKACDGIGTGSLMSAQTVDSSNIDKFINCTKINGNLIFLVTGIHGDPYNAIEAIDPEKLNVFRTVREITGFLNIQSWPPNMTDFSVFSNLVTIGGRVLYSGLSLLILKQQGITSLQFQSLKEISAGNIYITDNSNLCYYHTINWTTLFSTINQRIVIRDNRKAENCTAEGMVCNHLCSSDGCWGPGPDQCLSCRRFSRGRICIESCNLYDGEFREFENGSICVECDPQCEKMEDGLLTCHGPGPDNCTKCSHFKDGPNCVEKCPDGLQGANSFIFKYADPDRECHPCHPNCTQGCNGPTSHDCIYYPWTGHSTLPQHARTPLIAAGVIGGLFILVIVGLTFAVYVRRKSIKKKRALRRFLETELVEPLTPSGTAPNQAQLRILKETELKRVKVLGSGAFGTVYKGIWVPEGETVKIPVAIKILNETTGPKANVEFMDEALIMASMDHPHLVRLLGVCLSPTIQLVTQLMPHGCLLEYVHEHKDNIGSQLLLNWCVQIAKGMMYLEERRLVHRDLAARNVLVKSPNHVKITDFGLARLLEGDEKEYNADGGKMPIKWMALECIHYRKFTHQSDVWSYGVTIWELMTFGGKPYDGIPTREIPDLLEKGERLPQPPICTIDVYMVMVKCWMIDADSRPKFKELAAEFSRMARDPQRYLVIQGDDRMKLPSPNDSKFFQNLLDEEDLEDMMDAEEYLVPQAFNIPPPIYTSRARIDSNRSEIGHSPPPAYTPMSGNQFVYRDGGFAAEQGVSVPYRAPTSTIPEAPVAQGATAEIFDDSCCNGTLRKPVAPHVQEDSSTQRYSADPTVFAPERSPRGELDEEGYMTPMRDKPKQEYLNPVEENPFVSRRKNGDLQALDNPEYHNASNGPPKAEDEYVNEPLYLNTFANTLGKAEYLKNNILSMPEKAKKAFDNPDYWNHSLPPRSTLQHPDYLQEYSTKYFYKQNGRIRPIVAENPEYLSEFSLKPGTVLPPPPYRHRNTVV

[4] = target: Vascular endothelial growth factor receptor 2 (Homo sapiens) (UniProt P35968); test: Binding affinity to human VEGFR2 at 500 nM by cell-based competition binding assay relative to control in presence of DTT
[5] = target: Serine/threonine-protein kinase 32C (Homo sapiens) (UniProt Q86UX6); test: Binding affinity to human YANK3 at 500 nM by cell-based competition binding assay relative to control in presence of DTT
Sequence of Serine/threonine-protein kinase 32C (Homo sapiens) (Q86UX6 whole entry): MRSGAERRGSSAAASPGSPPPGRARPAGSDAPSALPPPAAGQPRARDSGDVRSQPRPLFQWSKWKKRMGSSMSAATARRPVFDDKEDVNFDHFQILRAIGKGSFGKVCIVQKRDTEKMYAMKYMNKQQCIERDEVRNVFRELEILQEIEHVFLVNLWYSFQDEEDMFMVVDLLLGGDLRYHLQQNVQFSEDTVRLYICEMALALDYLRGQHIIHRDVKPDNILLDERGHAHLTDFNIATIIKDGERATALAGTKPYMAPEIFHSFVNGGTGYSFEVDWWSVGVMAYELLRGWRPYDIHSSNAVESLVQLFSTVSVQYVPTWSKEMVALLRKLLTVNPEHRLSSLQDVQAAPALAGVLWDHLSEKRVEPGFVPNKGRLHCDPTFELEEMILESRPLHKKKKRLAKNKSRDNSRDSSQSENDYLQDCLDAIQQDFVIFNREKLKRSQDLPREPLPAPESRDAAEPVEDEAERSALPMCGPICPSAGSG

[6] = test system: Tyrosine-protein kinase ABL1 (Homo sapiens), P00519 [E255K]; test: Binding affinity to human ABL1 E255K mutant at 500 nM by cell-based competition binding assay relative to control in presence of DTT
In short: (§2)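 Kinase binding profiling ran on a commercial (Ambit) competitive binding screen against a panel of 90 kinases. The screen used reducing conditions with 7.5 mM DTT. To withstand the DTT, the bivalent ligand was tested as its amide isostere, with the disulfide replaced. A staurosporine derivative carrying a 3 β-alanine linker was run as the reference compound.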

[7] = Ratio of compound to staurosporine binding affinity to PKA in presence of DTT
[8] = target: Platelet-derived growth factor receptor beta (Homo sapiens) (UniProt P09619); test: Binding affinity to human PDGFRbeta at 500 nM by cell-based competition binding assay relative to control in presence of DTT
[9] = target: Receptor-type tyrosine-protein kinase FLT3 (Homo sapiens) (UniProt P36888); test: Binding affinity to human FLT3 at 500 nM by cell-based competition binding assay relative to control in presence of DTT; in short: as §1
Sequence of Receptor-type tyrosine-protein kinase FLT3 (Homo sapiens) (P36888 whole entry): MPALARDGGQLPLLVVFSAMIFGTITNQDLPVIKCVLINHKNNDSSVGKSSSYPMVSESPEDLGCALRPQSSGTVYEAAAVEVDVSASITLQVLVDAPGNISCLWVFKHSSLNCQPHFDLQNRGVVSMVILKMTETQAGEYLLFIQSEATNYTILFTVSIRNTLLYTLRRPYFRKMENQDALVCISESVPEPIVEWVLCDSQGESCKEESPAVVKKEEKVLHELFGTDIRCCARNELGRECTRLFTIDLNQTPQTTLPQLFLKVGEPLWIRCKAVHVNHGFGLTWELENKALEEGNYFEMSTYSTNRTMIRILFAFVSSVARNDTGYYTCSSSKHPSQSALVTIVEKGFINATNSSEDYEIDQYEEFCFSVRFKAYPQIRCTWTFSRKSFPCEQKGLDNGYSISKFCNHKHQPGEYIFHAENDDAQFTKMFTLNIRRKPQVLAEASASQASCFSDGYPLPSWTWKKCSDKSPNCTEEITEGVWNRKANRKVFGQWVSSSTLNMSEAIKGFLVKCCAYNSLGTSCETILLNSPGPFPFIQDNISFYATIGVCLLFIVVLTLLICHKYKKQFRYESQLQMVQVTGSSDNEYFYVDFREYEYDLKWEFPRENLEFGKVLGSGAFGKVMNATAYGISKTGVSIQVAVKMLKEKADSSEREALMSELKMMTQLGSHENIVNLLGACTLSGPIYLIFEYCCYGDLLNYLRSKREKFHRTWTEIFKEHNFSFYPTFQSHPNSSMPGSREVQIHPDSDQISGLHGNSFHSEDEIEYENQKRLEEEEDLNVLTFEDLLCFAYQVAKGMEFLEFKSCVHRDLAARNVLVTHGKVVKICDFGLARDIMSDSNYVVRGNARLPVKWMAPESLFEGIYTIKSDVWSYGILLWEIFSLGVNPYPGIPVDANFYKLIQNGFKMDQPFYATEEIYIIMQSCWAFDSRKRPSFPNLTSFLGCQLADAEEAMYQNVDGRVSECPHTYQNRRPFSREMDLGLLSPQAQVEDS

[10] = target: Mitogen-activated protein kinase 14 (Homo sapiens) (UniProt Q16539); test: Binding affinity to human p38alpha at 500 nM by cell-based competition binding assay relative to control in presence of DTT
Sequence of Mitogen-activated protein kinase 14 (Homo sapiens) (Q16539 whole entry): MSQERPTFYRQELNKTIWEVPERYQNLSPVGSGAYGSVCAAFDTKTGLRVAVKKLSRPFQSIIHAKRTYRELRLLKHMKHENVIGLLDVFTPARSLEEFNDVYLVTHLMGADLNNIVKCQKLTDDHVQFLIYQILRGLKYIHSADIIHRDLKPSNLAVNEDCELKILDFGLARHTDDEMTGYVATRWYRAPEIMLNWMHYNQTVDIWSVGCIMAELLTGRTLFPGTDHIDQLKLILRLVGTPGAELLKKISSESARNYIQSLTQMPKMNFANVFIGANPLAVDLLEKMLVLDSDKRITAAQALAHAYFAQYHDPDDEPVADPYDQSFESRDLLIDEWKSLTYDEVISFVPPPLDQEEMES

[11] = target: Mitogen-activated protein kinase 9 (Homo sapiens) (UniProt P45984); test: Binding affinity to human JNK2 at 200 nM by cell-based competition binding assay relative to control in presence of DTT
Sequence of Mitogen-activated protein kinase 9 (Homo sapiens) (P45984 whole entry, looked up): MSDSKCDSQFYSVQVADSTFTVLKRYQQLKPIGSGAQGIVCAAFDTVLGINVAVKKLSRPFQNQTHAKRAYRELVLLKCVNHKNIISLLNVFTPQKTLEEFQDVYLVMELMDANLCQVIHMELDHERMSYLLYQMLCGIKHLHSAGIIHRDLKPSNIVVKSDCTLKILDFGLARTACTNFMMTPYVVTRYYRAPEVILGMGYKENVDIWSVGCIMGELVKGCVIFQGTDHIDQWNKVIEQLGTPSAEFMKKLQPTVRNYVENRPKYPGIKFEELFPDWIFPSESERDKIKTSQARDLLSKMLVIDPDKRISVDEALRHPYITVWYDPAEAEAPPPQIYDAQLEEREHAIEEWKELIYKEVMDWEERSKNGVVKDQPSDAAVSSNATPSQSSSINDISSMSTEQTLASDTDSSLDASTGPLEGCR
In short: (§3)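 Competition binding screen (Ambit) across a panel of 90 kinases, scoring test ligand displacement of each kinase's binding relative to control. The screen ran under reducing conditions with 7.5 mM DTT.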

[12] = target: T1, Serine/threonine-protein kinase STK11 (Homo sapiens) (UniProt Q15831); test: Binding affinity to human LKB1 at 200 nM by cell-based competition binding assay relative to control in presence of DTT; in short: as §3
T1 sequence (whole entry): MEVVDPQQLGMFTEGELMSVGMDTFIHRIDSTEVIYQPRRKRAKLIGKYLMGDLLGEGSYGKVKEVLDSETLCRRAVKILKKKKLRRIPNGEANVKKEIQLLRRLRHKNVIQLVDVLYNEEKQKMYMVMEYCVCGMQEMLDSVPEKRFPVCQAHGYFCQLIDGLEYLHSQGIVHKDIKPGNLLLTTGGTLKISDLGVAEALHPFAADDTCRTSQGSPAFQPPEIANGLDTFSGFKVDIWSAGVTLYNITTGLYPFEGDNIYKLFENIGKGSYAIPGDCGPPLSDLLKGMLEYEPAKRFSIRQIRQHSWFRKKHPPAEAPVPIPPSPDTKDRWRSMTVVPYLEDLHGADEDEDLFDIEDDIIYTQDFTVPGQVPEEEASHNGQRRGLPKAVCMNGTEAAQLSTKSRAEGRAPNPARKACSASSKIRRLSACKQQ

[13] = target: MAP/microtubule affinity-regulating kinase 3 (Homo sapiens) (UniProt P27448); test: Binding affinity to human MARK3 at 200 nM by cell-based competition binding assay relative to control in presence of DTT; in short: as §3
[14] = target: Dual specificity mitogen-activated protein kinase kinase 1 (Homo sapiens) (UniProt Q02750); test: Binding affinity to human MEK1 at 200 nM by cell-based competition binding assay relative to control in presence of DTT
Sequence of Dual specificity mitogen-activated protein kinase kinase 1 (Homo sapiens) (Q02750 whole entry): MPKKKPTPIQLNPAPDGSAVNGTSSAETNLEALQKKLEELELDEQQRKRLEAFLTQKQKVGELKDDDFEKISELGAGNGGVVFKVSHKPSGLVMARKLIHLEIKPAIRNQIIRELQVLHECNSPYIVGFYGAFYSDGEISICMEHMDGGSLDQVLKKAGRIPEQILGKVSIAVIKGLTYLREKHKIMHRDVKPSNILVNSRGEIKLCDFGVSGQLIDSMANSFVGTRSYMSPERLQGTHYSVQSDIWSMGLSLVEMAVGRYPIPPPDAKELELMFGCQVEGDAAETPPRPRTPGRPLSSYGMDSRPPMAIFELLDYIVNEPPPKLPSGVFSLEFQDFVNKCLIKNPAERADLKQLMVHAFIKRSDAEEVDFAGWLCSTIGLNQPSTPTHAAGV
In short: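 Kinase binding profile from a commercial panel of 90 kinases, run as a competitive binding assay. The panel was screened under reducing conditions of 7.5 mM DTT. Signal was compared with the untreated control.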

[15] = target: MAP kinase-interacting serine/threonine-protein kinase 1 (Homo sapiens) (UniProt Q9BUB5); test: Binding affinity to human MKNK1 at 200 nM by cell-based competition binding assay relative to control in presence of DTT
[16] = target: Serine/threonine-protein kinase PAK 1 (Homo sapiens) (UniProt Q13153); test: Binding affinity to human PAK1 at 200 nM by cell-based competition binding assay relative to control in presence of DTT
Sequence of Serine/threonine-protein kinase PAK 1 (Homo sapiens) (Q13153 whole entry): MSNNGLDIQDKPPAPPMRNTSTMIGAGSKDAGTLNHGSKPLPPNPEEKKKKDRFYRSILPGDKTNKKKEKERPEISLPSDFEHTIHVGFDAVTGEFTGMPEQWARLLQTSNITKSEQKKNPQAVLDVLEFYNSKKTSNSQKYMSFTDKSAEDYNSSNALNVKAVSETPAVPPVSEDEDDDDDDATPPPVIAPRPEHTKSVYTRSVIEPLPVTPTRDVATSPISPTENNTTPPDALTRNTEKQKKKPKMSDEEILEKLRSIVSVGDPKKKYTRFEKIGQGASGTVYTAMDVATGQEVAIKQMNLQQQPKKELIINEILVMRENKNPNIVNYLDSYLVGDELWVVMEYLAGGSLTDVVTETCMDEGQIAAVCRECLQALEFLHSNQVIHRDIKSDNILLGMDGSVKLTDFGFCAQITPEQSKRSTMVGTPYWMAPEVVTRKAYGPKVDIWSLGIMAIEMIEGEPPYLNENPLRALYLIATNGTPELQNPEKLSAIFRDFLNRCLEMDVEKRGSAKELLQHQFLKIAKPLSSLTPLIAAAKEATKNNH

[17] = target: Cyclin-dependent kinase 19 (Homo sapiens) (UniProt Q9BWU1); test: Binding affinity to human CDK11 at 200 nM by cell-based competition binding assay relative to control in presence of DTT; in short: as §2
[18] = test system: Tyrosine-protein kinase ABL1 (Homo sapiens), P00519 [T315I]; test: Binding affinity to human ABL1 T315I mutant at 50 nM by cell-based competition binding assay relative to control in presence of DTT; in short: as §2
[19] = test system: Serine/threonine-protein kinase B-raf (Homo sapiens), P15056 [V600E]; test: Binding affinity to human BRAF V600E mutant at 50 nM by cell-based competition binding assay relative to control in presence of DTT; in short: as §2
[20] = target: Cyclin-dependent kinase 7 (Homo sapiens) (UniProt P50613); test: Binding affinity to human CDK7 at 50 nM by cell-based competition binding assay relative to control in presence of DTT; in short: as §2
[21] = target: Serine/threonine-protein kinase PAK 4 (Homo sapiens) (UniProt O96013); test: Binding affinity to human PAK4 at 50 nM by cell-based competition binding assay relative to control in presence of DTT
[22] = target: Phosphatidylinositol 4,5-bisphosphate 3-kinase catalytic subunit alpha isoform (Homo sapiens) (UniProt P42336); test: Binding affinity to human PIK3Calpha at 50 nM by cell-based competition binding assay relative to control in presence of DTT
[23] = target: High affinity nerve growth factor receptor (Homo sapiens) (UniProt P04629); test: Binding affinity to human TRKA at 50 nM by cell-based competition binding assay relative to control in presence of DTT
[24] = target: Mitogen-activated protein kinase 10 (Homo sapiens) (UniProt P53779); test: Binding affinity to human JNK3 at 50 nM by cell-based competition binding assay relative to control in presence of DTT; in short: as §3

- Activity [1]: 99%
- Activity [2]: 5.6%
- Activity [3]: 70%
- Activity [4]: 36%
- Activity [5]: 100%
- Activity [6]: 92%
- Selectivity ratio [7]: 14
- Activity [8]: 0.05%
- Activity [9]: 0.35%
- Activity [10]: 93%
Compound: CO[C@@H]1[C@H](N(C)C(=O)CCC(=O)NCCC(=O)NCCC(=O)NCCC(N)=O)C[C@H]2O[C@]1(C)n1c3ccccc3c3c4c(c5c6ccccc6n2c5c31)C(=O)NC4

- Activity [11]: 89%
- Activity [12]: 81%
- Activity [13]: 18%
- Activity [14]: 100%
- Activity [15]: 96%
- Activity [16]: 14%
- Activity [17]: 87%
Compound: CO[C@@H]1[C@H](N(C)C(=O)CCC(=O)NCCC(=O)NCCC(=O)NCCC(=O)NCCC(=O)NCCC(=O)NCCC(=O)NCCC(=O)N[C@H]2CSSC[C@@H](C(=O)NCC(N)=O)NC(=O)CNC(=O)[C@H](Cc3ccccc3)NC(=O)[C@H](C(C)C)NC(=O)[C@H](CCCNC(=N)N)NC(=O)[C@H](Cc3ccccc3)NC(=O)[C@H](C(C)C)NC2=O)C[C@H]2O[C@]1(C)n1c3ccccc3c3c4c(c5c6ccccc6n2c5c31)C(=O)NC4 ({Staurosporine-Suc-βAla-βAla-βAla-βAla-βAla-βAla-βAla}-CVFRVFGCG-NH2; disulfide 1-8)

- Activity [18]: 100%
- Activity [19]: 84%
- Activity [20]: 98%
- Activity [21]: 90%
- Activity [22]: 100%
- Activity [23]: 98%
- Activity [24]: 85%
Compound: CO[C@@H]1[C@H](N(C)C(=O)CCC(=O)NCCC(=O)NCCC(=O)NCCC(=O)NCCC(=O)NCCC(=O)NCCC(=O)NCCC(=O)N[C@H]2CNC(=O)C[C@@H](C(N)=O)NC(=O)CNC(=O)[C@H](Cc3ccccc3)NC(=O)[C@H](C(C)C)NC(=O)[C@H](CCCNC(=N)N)NC(=O)[C@H](Cc3ccccc3)NC(=O)[C@H](C(C)C)NC2=O)C[C@H]2O[C@]1(C)n1c3ccccc3c3c4c(c5c6ccccc6n2c5c31)C(=O)NC4 ({Staurosporine-Suc-βAla-βAla-βAla-βAla-βAla-βAla-βAla}-[Dap]VFRVFGD-NH2; lactam 1-8)
